From PubChem BioAssay
This is a sample that favours compounds with a hit; in the whole collection about 2.8% have one here.
E-sel inducer: induces E-selectin expression in human endothelial cells; P16581; HUVEC E-selectin immunofluorescence imaging; normalized: neutral wells 0, TNF-alpha wells 100; activation, % at 7.58 µM; 260,000 tested, 0.37% active;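 active = mean E-selectin-positive cell signal at least 10% of the positive control, reached in at least 60% of replicates, without over 20% cell loss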
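material = human umbilical vein endothelial cells (HUVEC), E-selectin induction | quantity = 3,000 cells/well | medium = EGM-2 growth medium on 0.1% gelatin-coated wells | technique = immunofluorescence imaging | read-out basis = % PE-positive cells | control set = TNF-alpha positive control, DMSO neutral control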
SIRT5 inh: blocks human SIRT5 desuccinylation of peptide | Q9NXA8 | Purified SirT5, succinyl-peptide AMC, trypsin-coupled fluorescence | inhibition, % at 15 µM | 330,000 tested, 1.1% active | AID 652115; in the data active = inhibition above about 15%
DENV2 CPE rescue: DENV2-induced cell death inhibition; DENV2-infected cells, cytopathic effect rescue, plate reader; CPE inhibition, % at 9.99 µM; 350,000 tested, 1.7% active; AID 651640; in the data active = CPE inhibition above about 20%, passing the limit was not always enough; tested in BHK-21 cells
Of the large screens only hits and unclear results are named; the others gave an inactive call; ! = a repeat was not active.

COc1cc2c(cc1OC)[C@@H]1Cc3ccc(OC)c(OC)c3CN1CC2	none
Cc1c([N+](=O)[O-])cc(C(=O)NCc2ccc(F)cc2)cc1[N+](=O)[O-]	SIRT5 inh 111.4 (no result: E-sel inducer)
Cc1ccc(S(=O)(=O)Nc2ccc3c(c2)C(=O)N([C@@H](C)CO)C[C@@H](C)[C@H](CN(C)Cc2ccc(-c4ccccc4)cc2)O3)cc1	none
CC(C)NC(=O)N(C)C[C@@H]1Oc2ncc(-c3ccc(C(=O)N(C)C)cc3)cc2C(=O)N([C@H](C)CO)C[C@@H]1C	none
O=C(Nc1ccccc1F)N[C@@H]1CC[C@H](CCNC(=O)C2CCC2)O[C@@H]1CO	DENV2 CPE rescue inconclusive
O=C(N/N=C/c1ccc([N+](=O)[O-])o1)c1ccncc1	none
C[C@@H]1CN([C@H](C)CO)S(=O)(=O)c2ccc(C#C[C@@H](C)O)cc2O[C@H]1CN(C)Cc1ccccn1	DENV2 CPE rescue 30
CCN1C(=O)[C@H]2[C@@H](c3ccc(OC)cc3)N3C(=O)CN(Cc4ccccc4)C(=O)[C@@]3(Cc3ccccc3)[C@H]2C1=O	none (no result: SIRT5 inh, DENV2 CPE rescue)
COCC(=O)N(C)C[C@@H]1Oc2ncc(C#CC(C)(C)O)cc2C(=O)N([C@H](C)CO)C[C@H]1C	none
O=C(N/N=C/C(Br)=C\c1ccccc1)c1cccs1	SIRT5 inh 19.9 (no result: E-sel inducer)
CCCNC(=O)NC[C@H]1[C@@H](c2ccc(C3=CCCC3)cc2)[C@H](CO)N1C(=O)CC	none
CO[C@H]1CN(C)C(=O)c2cc(NC(C)=O)ccc2OC[C@@H](C)N(C(=O)c2ccncc2)C[C@H]1C	none
C[C@@H]1CN([C@@H](C)CO)C(=O)c2cc(NC(=O)CCCN(C)C)ccc2O[C@@H](C)CCCCO[C@@H]1CN(C)S(=O)(=O)c1ccccc1	DENV2 CPE rescue 31
COc1ccc(S(=O)(=O)Nc2ccc3c(c2)C(=O)N([C@H](C)CO)C[C@H](C)[C@H](CN(C)Cc2ccc(Cl)c(Cl)c2)OCCCC[C@@H](C)O3)cc1	DENV2 CPE rescue 41.5 (no result: SIRT5 inh)
C[C@@H]1CCCCO[C@@H](CN(C)S(=O)(=O)c2ccc(Cl)cc2)[C@@H](C)CN([C@@H](C)CO)C(=O)c2cc(NS(=O)(=O)c3ccccc3)ccc2O1	none
CC(C)NC(=O)N[C@H]1C=C[C@@H](CC(=O)NCCCN(C)C)O[C@H]1CO	none
O=C(c1ccccc1F)N1CC2(C1)[C@@H](c1ccccc1)[C@@H](CO)N2CC1CCOCC1	none
CCCN(C)C[C@H]1Oc2ncc(-c3ccccc3F)cc2C(=O)N([C@H](C)CO)C[C@@H]1C	none
O=C(Nc1ccccc1)N1CCCCN2[C@H](CO)[C@@H](c3ccc(C#CC4CC4)cc3)[C@@H]2C1	none
O=C(N[C@@H]1CC[C@@H](CCn2cc(C3CCCC3)nn2)O[C@@H]1CO)c1cccnc1	none
CNC[C@H]1Oc2cc(C#CCN(C)C)ccc2S(=O)(=O)N([C@@H](C)CO)C[C@@H]1C	none
CO[C@H]1CN(C)C(=O)c2cc(NC(=O)CC(F)(F)F)ccc2OC[C@H](C)N(C(C)=O)C[C@@H]1C	SIRT5 inh 16
C[C@H]1CCCCO[C@H](CN(C)S(=O)(=O)c2ccc(Cl)cc2)[C@@H](C)CN([C@@H](C)CO)C(=O)c2cc(NS(=O)(=O)c3ccccc3)ccc2O1	SIRT5 inh 28.0
Nc1[nH]c(C(=O)c2ccccc2)c(-c2ccc(Cl)c(Cl)c2)c1C(=O)NCCc1c[nH]c2ccccc12	none
O=C(c1ccccc1)N1CC(=O)N2[C@H](CO)[C@@H](c3ccc(C#CCC4CCCC4)cc3)[C@H]2C1	none
CCOc1ccc(S(=O)(=O)NN2Cc3ccccc3C2=N)cc1	SIRT5 inh 18 (no result: E-sel inducer)
COc1ccc(SC[C@H](C)CN2CC[C@H](NC(=O)OCc3ccccc3)CCC2=O)cc1	none
C[C@@H]1CN([C@@H](C)CO)C(=O)c2cc(NC(=O)Cc3ccccc3)ccc2O[C@@H]1CN(C)Cc1ccc(Cl)c(Cl)c1	E-sel inducer 34.9
CCOC(=O)c1c(CC(C)C)csc1/N=C/C1C(=O)CCCC1=O	E-sel inducer 33, DENV2 CPE rescue inconclusive
C[C@@H]1CN([C@@H](C)CO)C(=O)c2cc(NC(=O)C3CCCCC3)ccc2O[C@H]1CN(C)Cc1ccc(-c2ccccc2)cc1	none
C[C@@H]1CN([C@@H](C)CO)C(=O)Cc2cc(NS(=O)(=O)c3ccc(F)cc3)ccc2O[C@H]1CN(C)Cc1ccc(Oc2ccccc2)cc1	none
Cc1cccc(S(=O)(=O)N[C@@H]2CC[C@@H](CCNC(=O)Nc3cc(F)ccc3F)O[C@@H]2CO)c1	DENV2 CPE rescue 39.1
